# Test system: Mycobacterium tuberculosis
# Test: Inhibition of Bio-A overexpressed in Mycobacterium tuberculosis in presence of anhydrotetracycline after 9 days
# Outline: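 BioA-overexpressing or BioA-underexpressing Mtb strains were pregrown in Sauton's with 1 μM biotin, washed twice, and seeded at OD580 0.03 in biotin-free medium with 200 ng/mL anhydrotetracycline to set BioA expression. Compounds were tested at 0.2–50 μM final at 37 °C. OD580 was read after 9 days. MIC is the concentration giving 50% inhibition. Triplicate, two biological replicates.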
Compound,MIC50,MIC90
CC(=O)c1ccc(-c2cn(Cc3cccc(Cl)c3)nn2)s1,> 50 µM,
CC(=O)c1ccc(N2CCN(C(=O)c3ccc4c(c3)OCCO4)CC2)cc1,> 50 µM,
COC(=O)c1ccc(N2CCN(C(=O)c3cccc(Cl)c3)CC2)cc1,> 50 µM,
O=C1CCc2cc(N3CCN(C(=O)c4cccc(Cl)c4)CC3)ccc21,8.1 µM,
CC(=O)c1ccc(N2CCN(C(=O)c3cncc(Cl)c3)CC2)cc1,> 50 µM,
CC(=O)c1ccc(N2CCC(C(=O)c3ccc4c(c3)OCO4)CC2)cc1,> 50 µM,
CC(=O)c1ccc(N2CCN(C(=O)c3ccc4c(c3)OCCCO4)CC2)cc1,> 50 µM,
CCCCCC(=O)N1CCN(c2ccc(C(C)=O)cc2)CC1,47.6 µM,
CN1Cc2cc(N3CCN(C(=O)c4cccc(Cl)c4)CC3)ccc2C1=O,> 50 µM,
CC(=O)c1ccc(N2CCC(C(=O)c3cccc(Cl)c3)CC2)cc1,9.2 µM,
CC(=O)c1ccc(N2CCN(C(=O)c3ccc(Cl)c(Cl)c3)CC2)cc1,17.7 µM,
N#Cc1ccc(N2CCN(C(=O)c3cccc(Cl)c3)CC2)cc1,45.9 µM,
CCC(=O)N1CCN(c2ccc(C(C)=O)cc2)CC1,> 50 µM,
CC(=O)c1ccc(N2CCN(C(=O)c3cnn(C)c3)CC2)cc1,> 50 µM,
Cn1nnnc1-c1ccc(N2CCN(C(=O)c3cccc(Cl)c3)CC2)cc1,> 50 µM,
O=C(c1cccc(Cl)c1)N1CCN(c2ccc(-c3ccccn3)cc2)CC1,> 50 µM,
CC(=O)c1ccc(-c2cn(Cc3cccc(Cl)c3)nn2)cc1,> 50 µM,
CC(=O)c1cccc(N2CCN(C(=O)c3cccc(Cl)c3)CC2)c1,> 50 µM,

Compound,MIC50,MIC90
O=C1OCc2cc(N3CCN(C(=O)c4cccc(Cl)c4)CC3)ccc21,> 50 µM,
CC(=O)c1ccc(N2CCN(C(=O)c3ccc4c(c3)OCO4)CC2)cc1,31.1 µM,> 50 µM
Cc1noc(-c2ccc(N3CCN(C(=O)c4cccc(Cl)c4)CC3)cc2)n1,> 50 µM,
CC(=O)c1ccc(N2CCN(C(=O)c3cc(Cl)cc(Cl)c3)CC2)cc1,> 50 µM,
C/C(=N\O)c1ccc(N2CCN(C(=O)c3cccc(Cl)c3)CC2)cc1,> 50 µM,
COc1cc(Cl)cc(C(=O)N2CCN(c3ccc(C(C)=O)cc3)CC2)c1,> 50 µM,
CC(=O)c1ccc(N2CCN(C(=O)c3cscn3)CC2)cc1,> 50 µM,
CC(=O)c1ccc(N2CCN(C(=O)c3cccc(Cl)c3)CC2)cc1,7.5 µM,
COc1ccc(-c2ccc(N3CCN(C(=O)c4cccc(Cl)c4)CC3)cc2)nc1,> 50 µM,
O=C1CCc2cc(N3CCN(C(=O)c4ccc5c(c4)OCO5)CC3)ccc21,2.8 µM,
CC(=O)c1ccc(N2CCN(C(=O)CC(C)C)CC2)cc1,> 50 µM,
O=C(c1cccc(Cl)c1)N1CCN(c2ccc3c(c2)COC3)CC1,> 50 µM,
CC(=O)c1ccc(N2CCN(C(=O)c3cccnc3)CC2)cc1,> 50 µM,
O=C(c1cccc(Cl)c1)N1CCN(c2ccc(-c3ccno3)cc2)CC1,38.9 µM,
O=C(c1cccc(Cl)c1)N1CCN(c2ccc([N+](=O)[O-])cc2)CC1,20.9 µM,
CC(=O)c1ccc(N2CCN(C(=O)c3cccc(Cl)c3)CC2)s1,7.6 µM,
CCCC(=O)N1CCN(c2ccc(C(C)=O)cc2)CC1,> 50 µM,

# Test system: not listed separately
# Test: Binding affinity to N-terminally His-tagged Mycobacterium tuberculosis BioA overexpressed in Escherichia coli by ITC method
# Outline: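 BioA loaded with PLP by adding 1 mM PLP after size exclusion, then buffer-exchanged into 25 mM HEPES pH 7.5, 50 mM NaCl. Titrated at 25 °C: 10 μM BioA, ligand 100 μM with DMSO matched, 2 μL injections 150 s apart, 750 rpm. First injection discarded; dilution heats corrected; curve fit gives KA, KD = 1/KA. Triplicate, mean ± standard error.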
row,Compound,Kd
1,O=C1CCc2cc(N3CCN(C(=O)c4cccc(Cl)c4)CC3)ccc21,132 nM
2,CN1Cc2cc(N3CCN(C(=O)c4cccc(Cl)c4)CC3)ccc2C1=O,866 nM
3,O=C1OCc2cc(N3CCN(C(=O)c4cccc(Cl)c4)CC3)ccc21,685 nM
4,CC(=O)c1ccc(N2CCN(C(=O)c3ccc4c(c3)OCO4)CC2)cc1,108 nM
5,CC(=O)c1ccc(N2CCN(C(=O)c3cccc(Cl)c3)CC2)cc1,157 nM
6,O=C1CCc2cc(N3CCN(C(=O)c4ccc5c(c4)OCO5)CC3)ccc21,74 nM
7,CC(=O)c1ccc(N2CCN(C(=O)c3cccc(Cl)c3)CC2)s1,322 nM
